Assay results pooled from the literature.
Each line is one published result; the experiments were not run side by side.
MTNR1A: Melatonin receptor type 1A (MTNR1A, Homo sapiens, UniProt P48039)
Glucagon receptor: Glucagon receptor (Mus musculus, UniProt Q61606)

Structure (SMILES)	target	observed	action	method	EC50 [nM]
C#CCOCCOCCOCCOc1ccc2c3c1C1CCCC1N3CCNC2 (racemic)	5-hydroxytryptamine receptor 2C (HTR2C, Homo sapiens, UniProt P28335)	calcium signal	agonist	fluorescence	647
COc1ccc2[nH]cc(CCNC(C)=O)c2c1I	MTNR1A	cAMP	agonist	TR-FRET	229
COc1ccc(CSc2nnc(C3CC3)[nH]2)cc1	MTNR1A	cAMP	agonist	luciferase	2.96
CC[C@H](C)[C@H](NC(=O)[C@H](CO)NC(=O)[C@H](Cc1ccc(O)cc1)NC(=O)[C@H](CC(=O)O)NC(=O)[C@H](CO)NC(=O)[C@@H](NC(=O)[C@H](Cc1ccccc1)NC(=O)[C@@H](NC(=O)CNC(=O)[C@H](CCC(=O)O)NC(=O)[C@H](C)NC(=O)[C@@H](N)Cc1ccc(O)cc1)[C@@H](C)O)[C@@H](C)CC)C(=O)N[C@@H](C)C(=O)N[C@@H](CCSC)C(=O)N[C@@H](CC(=O)O)C(=O)N[C@@H](CCCCN)C(=O)N[C@H](C(=O)N[C@@H](CCCNC(=N)N)C(=O)N[C@@H](CCC(N)=O)C(=O)N[C@@H](CCC(N)=O)C(=O)N[C@@H](CC(=O)O)C(=O)N[C@@H](Cc1ccccc1)C(=O)N[C@H](C(=O)N[C@@H](CC(N)=O)C(=O)N[C@@H](Cc1c[nH]c2ccccc12)C(=O)N[C@@H](CC(C)C)C(=O)N[C@@H](CC(C)C)C(=O)N[C@@H](C)C(=O)N[C@@H](CCC(N)=O)C(=O)N[C@@H](CCCNC(=N)N)C(=O)NCC(=O)N[C@@H](CCCCN)C(=O)N[C@@H](CCCCN)C(=O)N[C@@H](CO)C(=O)N[C@@H](CC(=O)O)C(=O)N[C@@H](Cc1c[nH]c2ccccc12)C(=O)N[C@@H](CCCCN)C(=O)N[C@@H](Cc1c[nH]cn1)C(=O)N[C@@H](CC(N)=O)C(=O)N[C@H](C(=O)N[C@H](C(=O)N[C@@H](CCC(N)=O)C(=O)O)[C@@H](C)O)[C@@H](C)CC)C(C)C)[C@@H](C)CC	Glucagon receptor	reporter gene	agonist	luciferase	> 1000
Clc1sccc1CNc1cccc(-c2nnc[nH]2)c1	MTNR1A	cAMP	agonist	luciferase	9300
CC[C@H](C)[C@H](NC(=O)[C@H](Cc1ccccc1)NC(=O)[C@H](CCC(=O)O)NC(=O)[C@H](CCCCN)NC(=O)[C@H](C)NC(=O)[C@H](C)NC(=O)[C@H](CCC(N)=O)NC(=O)CNC(=O)[C@H](CCC(=O)O)NC(=O)[C@H](CC(C)C)NC(=O)[C@H](Cc1ccc(O)cc1)NC(=O)[C@H](CO)NC(=O)[C@H](CO)NC(=O)[C@@H](NC(=O)[C@H](CC(=O)O)NC(=O)[C@H](CO)NC(=O)[C@@H](NC(=O)[C@H](Cc1ccccc1)NC(=O)[C@@H](NC(=O)CNC(=O)[C@H](CCC(=O)O)NC(=O)[C@H](C)NC(=O)[C@@H](N)Cc1c[nH]cn1)[C@@H](C)O)[C@@H](C)O)C(C)C)C(=O)N[C@@H](C)C(=O)N[C@@H](Cc1c[nH]c2ccccc12)C(=O)N[C@@H](CC(C)C)C(=O)N[C@H](C(=O)N[C@@H](CCCCN)C(=O)NCC(=O)N[C@@H](CCCN=C(N)N)C(=O)NCC(=O)O)C(C)C	Glucagon receptor	reporter gene	agonist	luciferase	> 1000
COc1cccc(CN2CCOc3ccc(OC)cc32)c1	MTNR1A	cAMP	agonist	luciferase	6.11
Cc1cccnc1C(=O)Nc1ccc(N2C(=O)c3cccc(Cl)c3C2=O)c(Cl)c1	Metabotropic glutamate receptor 1 (Grm1, Rattus norvegicus, UniProt P23385)	calcium signal	positive allosteric modulator	–	367
COCC(CNC(C)=O)c1cccc2ccc(OC)cc12 (stereo not drawn)	MTNR1A	cAMP	agonist	TR-FRET	21.4
